Assay type in all cases: cell-based
Assay [1] can be described thus: Cytotoxicity against human BT474 cells by MTT assay. The conditions noted are these: BT-474. Put shortly:
(§1)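 In vitro cytotoxicity by MTT colorimetric read-out on human tumor cultures: BT474 (breast carcinoma), CHAGO (lung carcinoma), Hep-G2 (hepatocarcinoma), KATO-3 (gastric carcinoma) and SW-620 (colon carcinoma). Each pure isolate was tested on all five lines.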
(In general: Formazan colour is commonly taken as a measure of viable cells.)

The nature of assay [2]: Cytotoxicity against human CHAGO cells by MTT assay. Put shortly: as §1
Assay [3] has as its system HepG2. In words: Cytotoxicity against human HepG2 cells by MTT assay. Summed up:
as §1

Assay [4] is described as follows: Cytotoxicity against human KATO3 cells by MTT assay. Summed up:
as §1

The test system of assay [5] is SW-620. As to the kind of experiment: Cytotoxicity against human SW620 cells by MTT assay. Put shortly:
as §1

≈ marks a conversion by molar mass, not a printed value.

In general, IC50 refers to the point on the concentration scale where inhibition reaches its midpoint. A low value points to greater potency in that assay.

Consider `CC(C)[C@H]1/C=C/[C@@](C)(O)CC[C@@H]2O[C@@]2(C)Cc2cc(co2)CC1` [FURANOCEMBRANOID 2], for which the IC50 in assay [1] is 9.5 µg/mL (≈ 29.8 µM); in assay [2], greater than 10 µg/mL; in assay [3], greater than 10 µg/mL; in assay [4], 6.8 µg/mL (≈ 21.4 µM); in assay [5], 9.9 µg/mL (≈ 31.1 µM).

For `CC(C)[C@H]1/C=C/[C@@](C)(O)CC[C@@H](O)[C@@](C)(O)C[C@H]2C=C(CC1)C(=O)O2` [FURANOCEMBRANOID 4], the IC50 was determined as 9.6 µg/mL (≈ 27.2 µM) in assay [1]; 9.3 µg/mL (≈ 26.4 µM) in assay [2]; 6.1 µg/mL (≈ 17.3 µM) in assay [3]; 8.1 µg/mL (≈ 23 µM) in assay [4]; 6 µg/mL (≈ 17 µM) in assay [5].

For the compound `C/C1=C\CC[C@](C)(O)/C=C/[C@H](C(C)C)CCc2coc(c2)C1` [FURANOCEMBRANOID 1], the IC50 in assay [1] came out at 7.8 µg/mL (≈ 25.8 µM); in assay [2] it was 7 µg/mL (≈ 23.1 µM); in assay [3], 5.6 µg/mL (≈ 18.5 µM); in assay [4], 5.9 µg/mL (≈ 19.5 µM); in assay [5], 6.3 µg/mL (≈ 20.8 µM).

As to `CC(C)[C@H]1/C=C/[C@@](C)(O)CC[C@@H](O)[C@@](C)(O)Cc2cc(co2)CC1` [FURANOCEMBRANOID 3], the IC50 is 9.6 µg/mL (≈ 28.5 µM) in assay [1]; 7.1 µg/mL (≈ 21.1 µM) in assay [2]; 5.7 µg/mL (≈ 16.9 µM) in assay [3]; 8.2 µg/mL (≈ 24.4 µM) in assay [4]; 5.6 µg/mL (≈ 16.6 µM) in assay [5].

Source of the values: ChEMBL document CHEMBL1142115, “Furanocembranoids from the stem bark of Croton oblongifolius” (J Nat Prod, 2007).
